Measurements reported in ChEMBL document CHEMBL1275253, “Human antimicrobial peptide LL-37 induces MefE/Mel-mediated macrolide resistance in Streptococcus pneumoniae” (2010).
≈ marks a conversion by molar mass, not a printed value.

How the values were obtained:
Type in all cases: functional
Streptococcus pneumoniae [1] = experiment: Antimicrobial activity against mega::aad9-positive Streptococcus pneumoniae XZ8006 by microdilution method
How it was run: (§1)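 Broth microdilution adapted for cationic antimicrobial peptides. Cultures grown to OD600 0.4 without inducer. Bacteria at a final 2 × 10^5/ml in 5-fold-diluted TH medium with 0.5% yeast extract, added to serial dilutions of test agent. After 1 h at 37°C, samples plated on blood agar and incubated 16 h at 37°C with 5% CO2. MIC and MBC read. At least three independent experiments; one representative shown.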

Streptococcus pneumoniae [2] = experiment: Antimicrobial activity against mega::aad9-positive Streptococcus pneumoniae XZ8004 by microdilution method; how it was run: as §1
Streptococcus pneumoniae [3] = experiment: Antimicrobial activity against mega::aad9-positive Streptococcus pneumoniae XZ8006 expressing PmefE-lacZ gene induced by pretreatment with 50 ug/ml of LL-37 peptide for 1 hr by microdilution method
How it was run: (§2)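 Cultures grown to OD600 0.4, then split and pre-exposed 1 h to subinhibitory LL-37: 200 μg/ml for GA17457 and XZ7042, 50 for XZ8006 and XZ8009, 100 for XZ8004. Cells then at a final 2 × 10^5/ml in 5-fold-diluted TH with 0.5% yeast extract, added to serial dilutions. […] At least three independent experiments.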

Streptococcus pneumoniae [4] = experiment: Antimicrobial activity against wild-type Streptococcus pneumoniae GA17457 by microdilution method; how it was run: as §1
Streptococcus pneumoniae [5] = experiment: Antimicrobial activity against Streptococcus pneumoniae XZ7042 expressing PmefE-lacZ gene induced by pretreatment with 200 ug/ml of LL-37 peptide for 1 hr by microdilution method; how it was run: as §2
Streptococcus pneumoniae [6] = experiment: Antimicrobial activity against mefE-mel::aph3-positive Streptococcus pneumoniae XZ8009 expressing PmefE-lacZ gene induced by pretreatment with 50 ug/ml of LL-37 peptide for 1 hr by microdilution method; how it was run: as §2
Streptococcus pneumoniae [7] = experiment: Antimicrobial activity against mega::aad9-positive Streptococcus pneumoniae XZ8004 expressing PmefE-lacZ gene induced by pretreatment with 100 ug/ml of LL-37 peptide for 1 hr by microdilution method; how it was run: as §2
Streptococcus pneumoniae [8] = experiment: Antimicrobial activity against mefE-mel::aph3-positive Streptococcus pneumoniae XZ8009 by microdilution method; how it was run: as §1
Streptococcus pneumoniae [9] = experiment: Antimicrobial activity against wild-type Streptococcus pneumoniae GA17457 expressing PmefE-lacZ gene induced by pretreatment with 200 ug/ml of LL-37 peptide for 1 hr by microdilution method; how it was run: as §2
Streptococcus pneumoniae [10] = experiment: Antimicrobial activity against Streptococcus pneumoniae XZ7042 expressing PmefE-lacZ gene induced by pretreatment with 1 ug/ml of compound for 1 hr by microdilution method
How it was run: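 Reporter: PmefE-lacZ integrated at bga in clinical isolate GA17457 (serotype 19A). Cultures grown to OD600 0.4, split, and grown 1 h with or without a subinhibitory 1 μg/ml inducer. […] Representative of ≥3 experiments.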

Streptococcus pneumoniae [11] = experiment: Antimicrobial activity against Streptococcus pneumoniae XZ7042 by microdilution method; how it was run: as §1
Streptococcus pneumoniae [12] = experiment: Antimicrobial activity against wild-type Streptococcus pneumoniae GA17457 expressing PmefE-lacZ gene induced by pretreatment with 1 ug/ml of compound for 1 hr by microdilution method
How it was run: (§3)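 Cultures grown to OD600 0.4, split and pre-exposed 1 h to 1 μg/ml erythromycin. Final 2 × 10^5 bacteria/ml in 5-fold-diluted TH with 0.5% yeast extract, added to serial dilutions. After 1 h at 37°C, plated on blood agar. […] At least three independent experiments; one representative shown.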

Streptococcus pneumoniae [13] = experiment: Antimicrobial activity against mega::aad9-positive Streptococcus pneumoniae XZ8006 by Etest method
Streptococcus pneumoniae [14] = experiment: Antimicrobial activity against Streptococcus pneumoniae XZ7042 by Etest method
Streptococcus pneumoniae [15] = experiment: Antimicrobial activity against Streptococcus pneumoniae XZ7042 expressing PmefE-lacZ gene induced by pretreatment with 1 ug/ml of erythromycin for 1 hr by microdilution method; how it was run: as §3
Streptococcus pneumoniae [16] = experiment: Antimicrobial activity against mega::aad9-positive Streptococcus pneumoniae XZ8004 expressing PmefE-lacZ gene induced by pretreatment with 100 ug/ml of compound for 1 hr by microdilution method; how it was run: as §2
Streptococcus pneumoniae [17] = experiment: Antimicrobial activity against wild-type Streptococcus pneumoniae GA17457 by Etest method
Streptococcus pneumoniae [18] = experiment: Antimicrobial activity against mefE-mel::aph3-positive Streptococcus pneumoniae XZ8009 expressing PmefE-lacZ gene induced by pretreatment with 50 ug/ml of compound for 1 hr by microdilution method; how it was run: as §2
Streptococcus pneumoniae [19] = experiment: Antimicrobial activity against wild-type Streptococcus pneumoniae GA17457 expressing PmefE-lacZ gene induced by pretreatment with 1 ug/ml of erythromycin for 1 hr by microdilution method; how it was run: as §3
Streptococcus pneumoniae [20] = experiment: Antimicrobial activity against mega::aad9-positive Streptococcus pneumoniae XZ8004 by Etest method
Streptococcus pneumoniae [21] = experiment: Antimicrobial activity against Streptococcus pneumoniae XZ7042 expressing PmefE-lacZ gene induced by pretreatment with 200 ug/ml of compound for 1 hr by microdilution method; how it was run: as §2
Streptococcus pneumoniae [22] = experiment: Antimicrobial activity against wild-type Streptococcus pneumoniae GA17457 expressing PmefE-lacZ gene induced by pretreatment with 200 ug/ml of compound for 1 hr by microdilution method; how it was run: as §2
Streptococcus pneumoniae [23] = experiment: Antimicrobial activity against mefE-mel::aph3-positive Streptococcus pneumoniae XZ8009 by Etest method
Streptococcus pneumoniae [24] = experiment: Antimicrobial activity against mega::aad9-positive Streptococcus pneumoniae XZ8006 expressing PmefE-lacZ gene induced by pretreatment with 50 ug/ml of compound for 1 hr by microdilution method; how it was run: as §2

SMILES: CC[C@H]1OC(=O)[C@H](C)[C@@H](O[C@H]2C[C@@](C)(OC)[C@@H](O)[C@H](C)O2)[C@H](C)[C@@H](O[C@@H]2O[C@H](C)C[C@H](N(C)C)[C@H]2O)[C@](C)(O)C[C@@H](C)C(=O)[C@H](C)[C@@H](O)[C@]1(C)O [ERYTHROMYCIN]
- MBC (Streptococcus pneumoniae [1]): 4 µg/mL (≈ 5.45 µM)
- MIC (Streptococcus pneumoniae [1]): 0.5 µg/mL (≈ 0.681 µM)
- MBC (Streptococcus pneumoniae [2]): 4 µg/mL (≈ 5.45 µM)
- MIC (Streptococcus pneumoniae [2]): 0.25 µg/mL (≈ 0.341 µM)
- MBC (Streptococcus pneumoniae [3]): 4 µg/mL (≈ 5.45 µM)
- MIC (Streptococcus pneumoniae [3]): 0.5 µg/mL (≈ 0.681 µM)
- MBC (Streptococcus pneumoniae [4]): 16 µg/mL (≈ 21.8 µM)
- MIC (Streptococcus pneumoniae [4]): 2 µg/mL (≈ 2.73 µM)
- MBC (Streptococcus pneumoniae [5]): 32 µg/mL (≈ 43.6 µM)
- MIC (Streptococcus pneumoniae [5]): 16 µg/mL (≈ 21.8 µM)
- MBC (Streptococcus pneumoniae [6]): 2 µg/mL (≈ 2.73 µM)
- MIC (Streptococcus pneumoniae [6]): 0.125 µg/mL (≈ 0.17 µM)
- MBC (Streptococcus pneumoniae [7]): 4 µg/mL (≈ 5.45 µM)
- MIC (Streptococcus pneumoniae [7]): 0.5 µg/mL (≈ 0.681 µM)
- MBC (Streptococcus pneumoniae [8]): 4 µg/mL (≈ 5.45 µM)
- MIC (Streptococcus pneumoniae [8]): 0.5 µg/mL (≈ 0.681 µM)
- MBC (Streptococcus pneumoniae [9]): 32 µg/mL (≈ 43.6 µM)
- MIC (Streptococcus pneumoniae [9]): 8 µg/mL (≈ 10.9 µM)
- MBC (Streptococcus pneumoniae [10]): > 64 µg/mL
- MIC (Streptococcus pneumoniae [10]): 4 µg/mL (≈ 5.45 µM)
- MBC (Streptococcus pneumoniae [11]): 8 µg/mL (≈ 10.9 µM)
- MIC (Streptococcus pneumoniae [11]): 1 µg/mL (≈ 1.36 µM)
- MBC (Streptococcus pneumoniae [12]): > 64 µg/mL
- MIC (Streptococcus pneumoniae [12]): 8 µg/mL (≈ 10.9 µM)

SMILES: CC[C@H](C)[C@H](NC(=O)[C@H](CCCCN)NC(=O)[C@H](CCC(=O)O)NC(=O)[C@H](CCCCN)NC(=O)[C@H](CO)NC(=O)[C@H](CCCCN)NC(=O)[C@H](CCCNC(=N)N)NC(=O)[C@H](Cc1ccccc1)NC(=O)[C@H](Cc1ccccc1)NC(=O)[C@H](CC(=O)O)NC(=O)CNC(=O)[C@H](CC(C)C)NC(=O)[C@@H](N)CC(C)C)C(=O)NCC(=O)N[C@@H](CCCCN)C(=O)N[C@@H](CCC(=O)O)C(=O)N[C@@H](Cc1ccccc1)C(=O)N[C@@H](CCCCN)C(=O)N[C@@H](CCCNC(=N)N)C(=O)N[C@H](C(=O)N[C@H](C(=O)N[C@@H](CCC(N)=O)C(=O)N[C@@H](CCCNC(=N)N)C(=O)N[C@H](C(=O)N[C@@H](CCCCN)C(=O)N[C@@H](CC(=O)O)C(=O)N[C@@H](Cc1ccccc1)C(=O)N[C@@H](CC(C)C)C(=O)N[C@@H](CCCNC(=N)N)C(=O)N[C@@H](CC(N)=O)C(=O)N[C@@H](CC(C)C)C(=O)N[C@H](C(=O)N1CCC[C@H]1C(=O)N[C@@H](CCCNC(=N)N)C(=O)N[C@H](C(=O)N[C@@H](CCC(=O)O)C(=O)N[C@@H](CO)C(=O)O)[C@@H](C)O)C(C)C)[C@@H](C)CC)C(C)C)[C@@H](C)CC [CATHELICIDIN]
- MIC (Streptococcus pneumoniae [13]): 0.125 µg/mL (≈ 0.0278 µM)
- MBC (Streptococcus pneumoniae [1]): 250 µg/mL (≈ 55.6 µM)
- MIC (Streptococcus pneumoniae [1]): 125 µg/mL (≈ 27.8 µM)
- MIC (Streptococcus pneumoniae [14]): 12 µg/mL (≈ 2.67 µM)
- MBC (Streptococcus pneumoniae [2]): 500 µg/mL (≈ 111 µM)
- MIC (Streptococcus pneumoniae [2]): 250 µg/mL (≈ 55.6 µM)
- MBC (Streptococcus pneumoniae [15]): > 2000 µg/mL
- MIC (Streptococcus pneumoniae [15]): 2000 µg/mL
- MBC (Streptococcus pneumoniae [4]): 1000 µg/mL (≈ 223 µM)
- MIC (Streptococcus pneumoniae [4]): 500 µg/mL (≈ 111 µM)
- MBC (Streptococcus pneumoniae [16]): 250 µg/mL (≈ 55.6 µM)
- MIC (Streptococcus pneumoniae [16]): 125 µg/mL (≈ 27.8 µM)
- MIC (Streptococcus pneumoniae [17]): 12 µg/mL (≈ 2.67 µM)
- MBC (Streptococcus pneumoniae [18]): 250 µg/mL (≈ 55.6 µM)
- MIC (Streptococcus pneumoniae [18]): 64 µg/mL (≈ 14.2 µM)
- MBC (Streptococcus pneumoniae [19]): > 2000 µg/mL
- MIC (Streptococcus pneumoniae [19]): 2000 µg/mL
- MIC (Streptococcus pneumoniae [20]): 0.125 µg/mL (≈ 0.0278 µM)
- MBC (Streptococcus pneumoniae [21]): > 2000 µg/mL
- MIC (Streptococcus pneumoniae [21]): 2000 µg/mL (≈ 445 µM)
- MBC (Streptococcus pneumoniae [22]): > 2000 µg/mL
- MIC (Streptococcus pneumoniae [22]): 2000 µg/mL (≈ 445 µM)
- MBC (Streptococcus pneumoniae [8]): 250 µg/mL (≈ 55.6 µM)
- MIC (Streptococcus pneumoniae [8]): 125 µg/mL (≈ 27.8 µM)
- MBC (Streptococcus pneumoniae [11]): 1000 µg/mL (≈ 223 µM)
- MIC (Streptococcus pneumoniae [11]): 500 µg/mL (≈ 111 µM)
- MIC (Streptococcus pneumoniae [23]): 0.125 µg/mL (≈ 0.0278 µM)
- MBC (Streptococcus pneumoniae [24]): 250 µg/mL (≈ 55.6 µM)
- MIC (Streptococcus pneumoniae [24]): 125 µg/mL (≈ 27.8 µM)
